Tests used:
Human alphaherpesvirus 1 = assay: Antiviral activity against HSV1 by colorimetric method; assay type: functional, organism-based
Outline: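 HSV-1 inhibition read by a colorimetric method, with acyclovir as the reference compound. IC50 reported as mean ± SD, n = 3.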

Plasmodium falciparum = assay: Antimalarial activity against Plasmodium falciparum K1 by microculture radioisotope assay; assay type: functional, organism-based
Outline: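 Radioisotope microculture assay of P. falciparum K1 growth, with dihydroartemisinin as the reference antimalarial. IC50 reported as mean ± SD, n = 3.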

KB = assay: Cytotoxicity against human KB cells by colorimetric method; assay type: functional, cell-based
Outline: (§1)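 Colorimetric cytotoxicity read-out, with ellipticine as the reference compound. Cell types: KB (oral human epidermal carcinoma), BC (human breast cancer), NCI-H187 (human small-cell lung cancer) and Vero (African green monkey kidney fibroblast). IC50 reported as mean ± SD, n = 3.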

NCI-H187 = assay: Cytotoxicity against human NCI-H187 cells by colorimetric method; assay type: functional, cell-based; outline: as §1
[1] = Cytotoxicity against human BC cells by colorimetric method; assay type: functional, cell-based; outline: as §1
Vero = assay: Cytotoxicity against African green monkey Vero cells by colorimetric method; assay type: cell-based; settings: Chlorocebus sabaeus; outline: as §1

Structure (SMILES) | IC50 (Human alphaherpesvirus 1) | IC50 (Plasmodium falciparum) | IC50 (KB) | IC50 (NCI-H187) | IC50 [1] | IC50 (Vero)
C[C@H]1[C@@H](O)O[C@@H]2O[C@@]3(C)CC[C@H]4[C@H](C)CC[C@@H]1[C@@]24OO3 [ARTENIMOL] | – | 0.0039 µM | – | – | – | –
CCCCCCCc1cc(O)cc(OC(=O)c2c(CCCCCCC)cc(O)cc2O[C@@H]2O[C@H](CO)[C@H](O)[C@H](O)[C@H]2O)c1 | 7.2 µM | > 10 µM | > 25 µM | 13.9 µM | 4.4 µM | 43.2 µM
CCCCCCCc1cc(O)cc(OC(=O)c2c(CCCCCCC)cc(O)cc2O[C@@H]2O[C@H](CO[C@@H]3O[C@H](CO)[C@H](O)[C@H](O)[C@H]3O)[C@H](O)[C@H](O)[C@H]2O)c1 | > 50 µM | > 10 µM | > 25 µM | > 25 µM | 20.2 µM | 32.1 µM
Cc1c2ccncc2c(C)c2c1[nH]c1ccccc12 [ELLIPTECINE] | – | – | 1.99 µM | 1.71 µM | 0.49 µM | 10.2 µM

The next lines start with results.

IC50 (Human alphaherpesvirus 1) | IC50 (Plasmodium falciparum) | Structure (SMILES) | IC50 (KB) | IC50 (NCI-H187) | IC50 [1] | IC50 (Vero)
10.2 µM | – | Nc1nc2c(ncn2COCCO)c(=O)[nH]1 [ACYCLOVIR] | – | – | – | –
> 100 µM | 9.9 µM | CCCCCCCc1cc(O)cc(OC(=O)c2c(O)cc(O)cc2CCCCCCC)c1 | 13 µM | 13.6 µM | 8.8 µM | 34.3 µM
> 100 µM | > 25 µM | CCCCCCCc1cc(O)cc(O[C@@H]2O[C@H](CO)[C@@H](OC)[C@H](O)[C@H]2O)c1 | > 50 µM | > 50 µM | > 50 µM | > 100 µM
